Results as given in ChEMBL document CHEMBL1156199, “Synthesis of new acridone derivatives, inhibitors of NS3 helicase, which efficiently and specifically inhibit subgenomic HCV replication” (J Med Chem, 2010).
Activity calls are given as the source filed them. No cut-off for these calls is given here.

Assays:
[1] = Therapeutic index, ratio of CC50 for human HuH7 cells to EC50 for HCV 1b; format: cell-based, Huh-7; settings: read-out: Ratio CC50/EC50
Summary of the method: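 Therapeutic index calculated as CC50 (XTT, replicon-bearing Huh-7 cells) divided by EC50 (luminescence replicon assay, genotype 1b).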

Hepatitis C virus [2] = test: Antiviral activity against HCV 1b infected in human HuH7 cells assessed as inhibition of viral RNA replication after 4 days by replicon assay; format: functional, organism-based, Hepacivirus hominis; settings: genotype 1b, Huh-7, 96 h
Summary of the method: (§1)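 Huh-7 cells carrying genotype 1b subgenomic replicon; compounds in DMSO tested from 1 to 200 μM or 1 μM to 1 mM depending on solubility; luminescence-based replicon RNA amplification assay; EC50 = concentration reducing luminescence by 50%.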

[3] = Cytotoxicity against human HuH7 cells after3 days by XTT assay
Nucleic Acid [4] = test: Binding affinity to […] assessed as inhibition of ethidium bromide DNA intercalation at 100 uM by gel migration retardation assay; format: nucleic-acid assay; settings: Hepacivirus hominis
Summary of the method: (§2)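 dsNA gel migration retardation assay on dsDNA: compound (100 or 500 μM) incubated with dsDNA, ethidium bromide staining; intercalation read as partial or total loss of the dsDNA band; DMSO as negative and epidoxorubicin as positive control.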

Nucleic Acid [5] = test: Binding affinity to […] assessed as inhibition of ethidium bromide DNA intercalation by gel migration retardation assay; format: nucleic-acid assay; settings: Hepacivirus hominis; summary of the method: as §2
[6] = tested on: NS3 helicase (Hepatitis C virus genotype 1a); test: Inhibition of HCV 1a NS3 helicase by fluorimetry
Hepatitis C virus [7] = test: Antiviral activity against HCV 1b infected in human HuH7 cells assessed as inhibition of viral RNA replication at 5.8 uM after 4 days by replicon assay; format: functional, Hepacivirus hominis; settings: genotype 1b, Huh-7, 96 h; summary of the method: as §1
Nucleic Acid [8] = test: Binding affinity to HCV dsRNA assessed as inhibition of ethidium bromide RNA intercalation by gel migration retardation assay; format: nucleic-acid assay; settings: Hepacivirus hominis
Summary of the method: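 dsRNA gel migration retardation assay: compound incubated with dsRNA, ethidium bromide staining; intercalation read as partial or total disappearance of the dsRNA band; DMSO and epidoxorubicin controls.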

[9] = Inhibition of HCV NS3 helicase in presence of 0.5 mM ATP; design: species or system Hepacivirus hominis
Hepatitis C virus [10] = test: Antiviral activity against HCV 1b infected in mutant human HuH7 cells assessed as inhibition of viral RNA replication after 4 days by replicon assay; format: functional, organism-based, Hepacivirus hominis; settings: genotype 1b, Huh-7, 96 h
[11] = Inhibition of HCV NS3 helicase in presence of 2.5 mM ATP; design: species or system Hepacivirus hominis
[12] = Inhibition of HCV 3a NS3 helicase by fluorimetry; design: species or system Hepatitis C virus subtype 3a
Summary of the method: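 Fluorometric helicase unwinding assay with a dsDNA substrate at 37 °C; NS3 helicase domain (genotype […], from patient-derived RNA) expressed in baculovirus and purified from insect cells, used at 50 nM; IC50 = concentration reducing helicase activity by 50%, relative to DMSO control.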

[13] = Inhibition of HCV NS3 helicase in presence of 1.5 mM ATP; design: species or system Hepacivirus hominis
Hepatitis C virus [14] = test: Antiviral activity against HCV 1b infected in human HuH7 cells assessed as inhibition of viral RNA replication at 10 uM after 4 days by replicon assay; format: functional, Hepacivirus hominis; settings: genotype 1b, Huh-7, 168 h, in the assay text read “after 7 days” for “after 4 days”
Summary of the method: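 Huh-7 cells with genotype 1b subgenomic replicon seeded at 4 × 10⁵ per dish in DMEM, grown 7 days with 0, 1, 10 or 100 μM compound; 5 μg total RNA reverse transcribed (3UTR, oligo(dT)15, random hexamer primers), equal cDNA used for real-time PCR (45 cycles, 56 °C annealing) to quantify replicon RNA.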

Hepatitis C virus [15] = test: Antiviral activity against HCV 1b infected in human HuH7 cells assessed as inhibition of viral RNA replication at 2.7 uM after 4 days by replicon assay; format: functional, Hepacivirus hominis; settings: genotype 1b, Huh-7, 96 h; summary of the method: as §1

Compound | selectivity ratio [1] | EC50 (Hepatitis C virus [2]) [µM] | CC50 at 72 h [3] [µM] | IC50 [6] [µM] | further results
NC(=O)c1ncn([C@@H]2O[C@H](CO)[C@@H](O)[C@H]2O)n1 [RIBAVIRIN] | 60.2 | 17.6 | 1060 | – | –
COc1cccc2c(=O)c3cccc(C(=O)Nc4cccnc4)c3[nH]c12 | > 28 | 3.5 | > 100 | 20.6 | Activity (Nucleic Acid [4]): Active; Activity (Nucleic Acid [5]): Active
COc1cccc2c(=O)c3cccc(C(=O)Nc4ccccn4)c3[nH]c12 | 1.1 | 2.3 | 2.5 | 6.2 | Activity (Nucleic Acid [5]): Active
COc1cccc2c(=O)c3cccc(C(=O)Nc4cc(Cl)ccn4)c3[nH]c12 | – | – | 171 | 35.8 | inhibition at 5.8 µM (Hepatitis C virus [7]): 30%
COc1cccc2c(=O)c3cc(Cl)cc(C(=O)Nc4ccccn4)c3[nH]c12 | 3.2 | 5 | 15.8 | 64.7 | Activity (Nucleic Acid [8]): inactive
COc1cccc2c(=O)c3cc(F)cc(C(=O)Nc4cccnc4)c3[nH]c12 | > 1000 | 0.98 | > 1000 | 8.6 | IC50 [9]: 10.9 µM; EC50 (Hepatitis C virus [10]): 251 µM; IC50 [11]: 9.9 µM; IC50 [12]: 7.3 µM; IC50 [13]: 8.6 µM; inhibition at 10 µM (Hepatitis C virus [14]): 85%
COc1cccc2c(=O)c3cc(F)cc(C(=O)Nc4ccccn4)c3[nH]c12 | – | – | > 100 | 4.7 | IC50 [9]: 6.5 µM; inhibition at 2.7 µM (Hepatitis C virus [15]): 30%; IC50 [11]: 5.1 µM; IC50 [13]: 4.7 µM
[N-]=[N+]=N[C@]1(CO)O[C@@H](n2ccc(N)nc2=O)[C@H](O)[C@@H]1O [4'-AZIDOCYTIDINE] | > 143 | – | > 200 | – | –
COc1cccc2c(=O)c3cc(F)cc(C(=O)Nc4cc(Cl)ccn4)c3[nH]c12 | – | > 100 | > 100 | 46.3 | –
COc1cc(NC(=O)c2cccc3c(=O)c4cccc(OC)c4[nH]c23)cc(OC)c1OC | > 2.5 | 203 | > 500 | 751 | –
COc1cccc2c(=O)c3cc(Cl)cc(C(=O)Nc4cccnc4)c3[nH]c12 | 20.1 | 0.96 | 19.3 | 54.6 | –
COc1cccc2c(=O)c3cc(Cl)cc(C(=O)Nc4cc(Cl)ccn4)c3[nH]c12 | – | > 100 | > 100 | 1.5 | IC50 [9]: 1.1 µM; IC50 [11]: 1.1 µM; IC50 [13]: 1.5 µM
O=C(Nc1ccncc1)c1cccc2c(=O)c3cccc(OCc4ccccc4)c3[nH]c12 | – | > 100 | > 100 | 8 | –
